pIC50, pKi: −log10 of the molar value. ≈ marks a conversion by molar mass, not a printed value. Calls of active or inactive are those of the source. No cut-off for these calls is given here.
Tests used:
[1] = Anticancer activity against human DU145 cells assessed as cell viability after 48 hrs by MTT assay; assay type: functional, cell-based; details: DU-145, 48 h
Procedure, shortened: (§1)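 MTT cytotoxicity assay in human DU-145 prostate, MCF-7 breast and HeLa cervical cancer cell lines. Doxorubicin was the reference drug.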

MCF7 = experiment: Anticancer activity against human MCF7 cells assessed as cell viability after 48 hrs by MTT assay; assay type: functional, cell-based; details: MCF7, 48 h; procedure, shortened: as §1
HeLa = experiment: Anticancer activity against human HeLa cells assessed as cell viability after 48 hrs by MTT assay; assay type: functional, cell-based; procedure, shortened: as §1
Bacillus cereus [2] = experiment: Antibacterial activity against Bacillus cereus ATCC 14579 assessed as growth inhibition at 100 ug/ml after 24 hrs by agar well diffusion method; assay type: functional
Procedure, shortened: (§2)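 Agar well diffusion. Compounds were tested at 10, 20, 100, 200 and 300 µg/mL, and the zone of inhibition was measured in mm. Gentamycin sulfate was the reference drug.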

Bacillus spizizenii [3] = experiment: Antibacterial activity against Bacillus subtilis ATCC 6633 assessed as growth inhibition at 100 ug/ml after 24 hrs by agar well diffusion method; assay type: functional, organism-based; procedure, shortened: as §2
Proteus vulgaris [4] = experiment: Antibacterial activity against Proteus vulgaris ATCC 13315 assessed as growth inhibition at 100 ug/ml after 24 hrs by agar well diffusion method; assay type: functional; procedure, shortened: as §2
Staphylococcus aureus [5] = experiment: Antibacterial activity against methicillin-resistant Staphylococcus aureus NCTC 13616 assessed as growth inhibition at 100 ug/ml after 24 hrs by agar well diffusion method; assay type: functional, organism-based
Procedure, shortened: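 Agar well diffusion assay with compounds applied to wells at several concentrations, including the 100 level reported here. The zone of inhibition was measured in mm. Gentamycin sulfate was the standard drug.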

Klebsiella pneumoniae [6] = experiment: Antibacterial activity against Klebsiella pneumoniae ATCC 43816 assessed as growth inhibition at 100 ug/ml after 24 hrs by agar well diffusion method; assay type: functional; procedure, shortened: as §2
Escherichia coli [7] = experiment: Antibacterial activity against Escherichia coli ATCC 8739 assessed as growth inhibition at 100 ug/ml after 24 hrs by agar well diffusion method; assay type: functional; procedure, shortened: as §2
Escherichia coli [8] = experiment: Antibacterial activity against Escherichia coli ATCC 8739 after 24 hrs by microtiter plate method; assay type: functional; details: ATCC 8739, 24 h
Procedure, shortened: (§3)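 Test concentrations reported in µg/mL. Gentamycin sulfate and ampicillin were the reference drugs.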

Klebsiella pneumoniae [9] = experiment: Antibacterial activity against Klebsiella pneumoniae ATCC 43816 after 24 hrs by microtiter plate method; assay type: functional; details: ATCC 43816, 24 h; procedure, shortened: as §3
Proteus vulgaris [10] = experiment: Antibacterial activity against Proteus vulgaris ATCC 13315 after 24 hrs by microtiter plate method; assay type: functional; details: ATCC 13315, 24 h; procedure, shortened: as §3
Staphylococcus aureus [11] = experiment: Antibacterial activity against methicillin-resistant Staphylococcus aureus NCTC 13616 after 24 hrs by microtiter plate method; assay type: functional; details: NCTC 13616, 24 h
Bacillus spizizenii [12] = experiment: Antibacterial activity against Bacillus subtilis ATCC 6633 after 24 hrs by microtiter plate method; assay type: functional; details: ATCC 6633, 24 h; procedure, shortened: as §3
Bacillus cereus [13] = experiment: Antibacterial activity against Bacillus cereus ATCC 14579 after 24 hrs by microtiter plate method; assay type: functional; details: ATCC 14579, 24 h; procedure, shortened: as §3
Escherichia coli [14] = experiment: Bactericidal activity against Escherichia coli ATCC 8739 after 24 hrs; assay type: functional; details: ATCC 8739, 24 h, read-out: MBC99.9
Procedure, shortened: (§4)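 MBC determined by a standard MBC protocol alongside the MIC, with values in µg/mL. Gentamycin sulfate and ampicillin were the references.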

Klebsiella pneumoniae [15] = experiment: Bactericidal activity against Klebsiella pneumoniae ATCC 43816 after 24 hrs; assay type: functional; details: ATCC 43816, 24 h, read-out: MBC99.9; procedure, shortened: as §4
Proteus vulgaris [16] = experiment: Bactericidal activity against Proteus vulgaris ATCC 13315 after 24 hrs; assay type: functional; details: ATCC 13315, 24 h, read-out: MBC99.9; procedure, shortened: as §4
Staphylococcus aureus [17] = experiment: Bactericidal activity against methicillin-resistant Staphylococcus aureus NCTC 13616 after 24 hrs; assay type: functional; details: NCTC 13616, 24 h, read-out: MBC99.9
Procedure, shortened: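 MBC determined by a standard MBC protocol run alongside the MIC determination. Gentamycin sulfate and ampicillin served as reference drugs.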

Bacillus spizizenii [18] = experiment: Bactericidal activity against Bacillus subtilis ATCC 6633 after 24 hrs; assay type: functional; details: ATCC 6633, 24 h, read-out: MBC99.9; procedure, shortened: as §4
Bacillus cereus [19] = experiment: Bactericidal activity against Bacillus cereus ATCC 14579 after 24 hrs; assay type: functional; details: ATCC 14579, 24 h, read-out: MBC99.9; procedure, shortened: as §4
Cytochrome P450 2A6 = target: T1, Cytochrome P450 2A6 (Homo sapiens, UniProt P11509); experiment: Inhibition of human microsomal CYP2A6; assay type: ADME
T1 sequence (P11509 whole entry): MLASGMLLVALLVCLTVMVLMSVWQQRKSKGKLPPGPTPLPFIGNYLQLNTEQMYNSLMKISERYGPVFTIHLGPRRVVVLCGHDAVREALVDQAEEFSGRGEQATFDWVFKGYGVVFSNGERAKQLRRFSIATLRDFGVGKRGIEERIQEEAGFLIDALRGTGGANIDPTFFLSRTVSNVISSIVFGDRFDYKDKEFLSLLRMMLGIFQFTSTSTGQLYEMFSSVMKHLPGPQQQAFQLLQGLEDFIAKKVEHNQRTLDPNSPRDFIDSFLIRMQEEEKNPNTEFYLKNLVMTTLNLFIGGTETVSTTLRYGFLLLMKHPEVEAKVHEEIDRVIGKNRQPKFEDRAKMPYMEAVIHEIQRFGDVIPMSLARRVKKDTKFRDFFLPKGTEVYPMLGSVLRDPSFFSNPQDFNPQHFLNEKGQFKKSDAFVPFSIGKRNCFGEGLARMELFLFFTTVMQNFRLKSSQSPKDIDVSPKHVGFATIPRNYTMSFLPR

[20] = n-Octanol-phosphate buffer partition coefficient, log P of the compound at pH 7.4 after 30 mins by shake flask method; assay type: physicochemical
Procedure, shortened: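 Shake-flask partition between n-octanol and 50 mM phosphate buffer, pH 7.4. P calculated and expressed as logP.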

| SMILES | pIC50 [1] | pIC50 (MCF7) | pIC50 (HeLa) | growth inhibition (GI) (Bacillus cereus [2]) | growth inhibition (GI) (Bacillus spizizenii [3]) | growth inhibition (GI) (Staphylococcus aureus [5]) | MIC (Escherichia coli [8]) [µg/mL] | MIC (Klebsiella pneumoniae [9]) [µg/mL] | MIC (Proteus vulgaris [10]) [µg/mL] | MIC (Staphylococcus aureus [11]) [µg/mL] | MIC (Bacillus spizizenii [12]) [µg/mL] | MIC (Bacillus cereus [13]) [µg/mL] | MBC (Escherichia coli [14]) [µg/mL] | MBC (Klebsiella pneumoniae [15]) [µg/mL] | MBC (Proteus vulgaris [16]) [µg/mL] | MBC (Staphylococcus aureus [17]) [µg/mL] | MBC (Bacillus spizizenii [18]) [µg/mL] | MBC (Bacillus cereus [19]) [µg/mL] | pKi (Cytochrome P450 2A6) | also measured |
| --- | --- | --- | --- | --- | --- | --- | --- | --- | --- | --- | --- | --- | --- | --- | --- | --- | --- | --- | --- | --- |
| Cc1ccc(-c2nn(-c3nc(-c4cc5cc(Br)ccc5oc4=O)cs3)cc2C=O)cc1 | 4.68 | 4.45 | 4.85 | Active | Active | Active | 135 (≈ 273 µM) | 124 (≈ 252 µM) | 122 (≈ 247 µM) | 138 (≈ 280 µM) | 125 (≈ 254 µM) | 126 (≈ 256 µM) | 270 (≈ 548 µM) | 250 (≈ 508 µM) | 240 (≈ 487 µM) | 275 (≈ 559 µM) | 250 (≈ 508 µM) | 250 (≈ 508 µM) | 8.81 | growth inhibition (GI) (Proteus vulgaris [4]): Active; growth inhibition (GI) (Klebsiella pneumoniae [6]): Active; growth inhibition (GI) (Escherichia coli [7]): Active |
| O=Cc1cn(-c2nc(-c3cc4cc(Cl)ccc4oc3=O)cs2)nc1-c1ccccc1 | < 4.00 | < 4.00 | 4.89 | – | – | inactive | 135 (≈ 310 µM) | 129 (≈ 297 µM) | 130 (≈ 300 µM) | 150 (≈ 346 µM) | 130 (≈ 298 µM) | 139 (≈ 319 µM) | 265 (≈ 611 µM) | 190 (≈ 438 µM) | 260 (≈ 599 µM) | 300 (≈ 691 µM) | 190 (≈ 438 µM) | 275 (≈ 634 µM) | 8.59 | – |
| COc1cccc2cc(-c3csc(-n4cc(C=O)c(-c5ccc(Cl)cc5)n4)n3)c(=O)oc12 | 4.42 | 4.14 | 4.38 | Active | Active | Active | 125 (≈ 270 µM) | 129 (≈ 278 µM) | 132 (≈ 285 µM) | 139 (≈ 300 µM) | 133 (≈ 286 µM) | 126 (≈ 272 µM) | 185 (≈ 399 µM) | 260 (≈ 560 µM) | 260 (≈ 560 µM) | 275 (≈ 593 µM) | 260 (≈ 560 µM) | 250 (≈ 539 µM) | 8.49 | growth inhibition (GI) (Proteus vulgaris [4]): Active; growth inhibition (GI) (Klebsiella pneumoniae [6]): Active; growth inhibition (GI) (Escherichia coli [7]): Active |
| O=Cc1cn(-c2nc(-c3cc4c(ccc5ccccc54)oc3=O)cs2)nc1-c1ccccc1 | 4.92 | 4.40 | 4.88 | – | – | – | 133 (≈ 295 µM) | 150 (≈ 334 µM) | 150 (≈ 334 µM) | 135 (≈ 300 µM) | 123 (≈ 273 µM) | 139 (≈ 309 µM) | 260 (≈ 578 µM) | 225 (≈ 501 µM) | 300 (≈ 667 µM) | 270 (≈ 601 µM) | 240 (≈ 534 µM) | 275 (≈ 612 µM) | 10.24 | logD at 0.5 h [20]: 3.54 |
| COc1cccc2c1C(=O)c1c(O)c3c(c(O)c1C2=O)C[C@@](O)(C(=O)CO)C[C@@H]3O[C@H]1C[C@H](N)[C@H](O)[C@H](C)O1 [DOXORUBICIN] | 5.60 | – | 5.41 | – | – | – | – | – | – | – | – | – | – | – | – | – | – | – | – | – |
| COc1cccc2cc(-c3csc(-n4cc(C=O)c(-c5ccc(C)cc5)n4)n3)c(=O)oc12 | 4.50 | 4.37 | 4.55 | – | – | inactive | 133 (≈ 299 µM) | 150 (≈ 338 µM) | 142 (≈ 320 µM) | 150 (≈ 338 µM) | 150 (≈ 338 µM) | 136 (≈ 307 µM) | 260 (≈ 586 µM) | 300 (≈ 676 µM) | 285 (≈ 643 µM) | 300 (≈ 676 µM) | 300 (≈ 676 µM) | 275 (≈ 620 µM) | 8.71 | – |
| O=Cc1cn(-c2nc(-c3cc4cc(Cl)cc(Cl)c4oc3=O)cs2)nc1-c1ccc(Cl)cc1 | 4.51 | 4.66 | 4.99 | Active | Active | Active | 111 (≈ 221 µM) | 105 (≈ 209 µM) | 113 (≈ 225 µM) | 112 (≈ 224 µM) | 111 (≈ 220 µM) | 112 (≈ 223 µM) | 220 (≈ 438 µM) | 155 (≈ 308 µM) | 225 (≈ 448 µM) | 225 (≈ 448 µM) | 165 (≈ 328 µM) | 220 (≈ 438 µM) | 8.57 | logD at 0.5 h [20]: 3 |

Source: ChEMBL document CHEMBL3739273, “Synthesis, biological activity evaluation and molecular docking studies of novel coumarin substituted thiazolyl-3-aryl-pyrazole-4-carbaldehydes” (Bioorg Med Chem Lett, 2015)
